Screening data: PubChem, Johns Hopkins Ion Channel Center
A selection: hits, their analogues and other compounds. The true share with any hit is near 2.3%.
TRPC4 agonist = activators of mouse TRPC4 channel, primary screen, Fluo4 calcium, HEK293 TRPC4beta/mu-opioid cells. Short transient receptor potential channel 4 (Mus musculus), Q9QUQ5. Fluo4 calcium fluorescence; hits give high values. B-score at 10 µM. 310,000 compounds, 0.49% hits;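 active = B-score above 5 SD of library B-scores, and initial fluorescence ratio not above library mean plus 5 SD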;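 also: positive B-score marks a calcium rise read as TRPC4 activation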
Target sequence (Q9QUQ5 whole entry, looked up): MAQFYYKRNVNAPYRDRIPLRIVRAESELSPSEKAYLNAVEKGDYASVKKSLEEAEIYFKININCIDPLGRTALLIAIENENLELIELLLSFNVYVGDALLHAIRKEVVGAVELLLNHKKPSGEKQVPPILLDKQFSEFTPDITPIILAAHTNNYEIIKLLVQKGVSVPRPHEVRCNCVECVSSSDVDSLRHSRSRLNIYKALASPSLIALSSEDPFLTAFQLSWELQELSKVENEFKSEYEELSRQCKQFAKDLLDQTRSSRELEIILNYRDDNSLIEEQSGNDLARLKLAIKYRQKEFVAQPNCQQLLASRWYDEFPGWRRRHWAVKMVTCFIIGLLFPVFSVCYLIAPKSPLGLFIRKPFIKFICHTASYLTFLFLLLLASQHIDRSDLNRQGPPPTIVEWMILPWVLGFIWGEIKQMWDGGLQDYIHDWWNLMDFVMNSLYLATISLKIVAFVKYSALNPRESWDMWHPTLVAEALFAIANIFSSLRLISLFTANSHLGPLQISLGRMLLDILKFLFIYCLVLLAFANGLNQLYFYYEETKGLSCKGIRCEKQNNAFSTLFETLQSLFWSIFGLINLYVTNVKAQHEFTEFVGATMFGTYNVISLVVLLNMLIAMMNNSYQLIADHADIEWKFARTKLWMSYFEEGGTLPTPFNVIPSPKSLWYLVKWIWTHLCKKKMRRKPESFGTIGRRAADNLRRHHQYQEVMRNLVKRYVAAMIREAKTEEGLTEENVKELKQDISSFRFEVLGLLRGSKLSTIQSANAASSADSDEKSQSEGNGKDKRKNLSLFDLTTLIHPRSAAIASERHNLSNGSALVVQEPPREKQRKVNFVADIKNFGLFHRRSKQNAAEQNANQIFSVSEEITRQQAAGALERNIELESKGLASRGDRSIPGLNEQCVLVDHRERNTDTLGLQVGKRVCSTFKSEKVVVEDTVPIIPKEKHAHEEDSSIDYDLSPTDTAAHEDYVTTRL
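Assay system: HEK293 stable line with TRPC4beta plus mu-opioid receptor; schedule: 45 min room-temperature Fluo4 loading, 110 s read; technique: kinetic Fluo4 calcium fluorescence; evaluation: integrated baseline-normalised fluorescence ratio, converted to per-well B score; controls: buffer (low) and maximal DAMGO (high)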
TRPC4 block = inhibitors of mouse TRPC4 channel, primary screen, Fluo4 calcium, HEK293 TRPC4beta/mu-opioid cells | B-score at 10 µM | Short transient receptor potential channel 4 (Mus musculus), Q9QUQ5 | AID 2247, 2010 | 300,000 compounds, 0.39% hits | DAMGO-evoked Fluo4 calcium flux; hits give low values;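 active = B-score over 3 SD under the library average, no early fluorescence shift, positive overall ratio signal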
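Test system – stable TRPC4beta/mu-opioid receptor HEK293 cells · Probe or stimulus – DAMGO, a submaximal dose followed by a maximal one · Dosing – one concentration per compound · Signal – Fluo4 calcium fluorescence by kinetic imaging, 5 s 1 Hz baseline · Evaluation – per-well B score of integrated baseline-normalized Fluo4 ratio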
TRPC6 activator = mouse TRPC6 channel activators, primary screen, cell-based, HEK293, membrane potential dye | Short transient receptor potential channel 6 (Mus musculus), Q61143 | HEK293-TRPC6 membrane potential dye fluorescence; hits give high values | B-score at 10 µM | 310,000 compounds, 0.13% hits | AID 2550, 2010;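 active = B-score of the integrated fluorescence ratio above library mean plus 3 SD, and starting fluorescence ratio within library mean plus 5 SD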;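 also: higher score means more depolarization so channel activation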
TRPC6 inhibitor = mouse TRPC6 channel inhibitors, primary screen, cell-based, HEK293, membrane potential dye | Short transient receptor potential channel 6 (Mus musculus), Q61143 | ACh-evoked depolarization; hits give low values | B-score at 10 µM | 310,000 compounds, 1.1% hits;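 active = B-score under library mean minus 3 SD, initial fluorescence not abnormally high, positive integrated signal ratio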;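 also: B-score derived from integrated fluorescence ratio over the kinetic read; more negative B-score means stronger inhibition of depolarization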
TRPC4 PAM = positive allosteric modulators of TRPC4, primary screen, cell-based, mouse TRPC4beta, HEK293 mu-opioid, Fluo-4 calcium; Short transient receptor potential channel 4 (Mus musculus), Q9QUQ5; DAMGO EC20, Fluo-4 Ca2+ flux; hits give high values; B-score at 10 µM; 310,000 compounds, 0.42% hits; AID 2227, 2009;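 active = B-score of calcium response area above 5 SD of library B-scores, with initial fluorescence ratio within 5 SD of library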;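 also: B-score of integrated fluorescence ratio over time as area under calcium response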
An asterisk follows results filed as active; i = inactive; . = no result shown; ! = repeats disagree.

SMILES | TRPC4 agonist | TRPC4 block | TRPC6 activator | TRPC6 inhibitor | TRPC4 PAM
Cc1ccc(-n2cc(CNC(C)c3cnn(C)c3)c(-c3ccc(F)cc3)n2)cc1 (stereo unspecified) | 233* | i | i | i | i
CC1CC(C)CN(CCCNS(=O)(=O)c2cc(Br)cc3c2N(C(=O)C2CC2)CC3)C1 (stereo unspecified) | 115* | i | i | i | i
CN1C(=O)N(C)C(NC(=O)Nc2ccccc2)C1NC(=O)Nc1ccccc1 (stereo unspecified) | i | i | i | i | i
CCCCCn1c(=O)[nH]c2cc(C(=O)NCCN(CC)CC)ccc2c1=O | i | i | i | i | 14*
N=c1oc2ccccc2cc1C(=O)NC1CCCCCC1 | i | i | i | i | i
Cc1cc(C)nc(NC(=NCCc2c[nH]c3ccccc23)NC(=O)Nc2ccc(Cl)cc2)n1 | i | i | i | i | i
COc1ccccc1Cn1c(CCCO)nc2ccccc21 | i | i | i | i | i
COc1cc2[nH]c(=S)nc(NCc3cccc(Cl)c3)c2cc1OC | i | i | i | i | i
O=C(C1CC1)N1CCc2cc(Br)cc(S(=O)(=O)NCCCN3CCCC3)c21 | 60* | i | i | i | i
Cc1cc(Nc2ccccc2)nc(NCc2ccccc2)n1 | i | -6* | i | i | i
C(=N\c1nc2ccccc2[nH]1)/c1cccs1 | 54* | i | i | i | i
NC1=NC[C@H](Cc2ccc(O)cc2)N1CC1CCCCC1 | 76* | i | i | i | i
Cc1ncc(CN2CCN(CCc3ccccc3)C(CCO)C2)s1 (stereo unspecified) | i | i | i | i | i
COc1ccc(NC(=O)CN2CCC(n3c(C)nc4cc(F)ccc43)CC2)c(OC)c1 | i | i | i | i | i
NC(=O)C1CCN(C(=O)c2ccc3nc(N4CCCCC4)sc3c2)CC1 | i | i | i | i | i
Cc1cc2ccccn2c1C(=O)c1cc([N+](=O)[O-])cc([N+](=O)[O-])c1 | i | i | i | i | 12*
CS(=O)(=O)N1CCN(c2ccccc2NC(=O)CSc2ccc(Cl)cc2)CC1 | i | i | i | i | 10*
CCOc1ccc(OCC(O)CNC2CCN(Cc3ccccc3)CC2)cc1 (stereo unspecified) | 108* | -6* | i | i | i
O=C(CCc1ccccc1)Nc1ccccc1C(F)(F)F | i | i | i | i | i
C/C(=N\Nc1nc(C)cc(C)n1)c1ccc(N2CCOCC2)cc1 | i | i | i | i | i
O=C(O)c1ccccc1-c1ccccc1C(=O)Nc1cccc(-c2nc3ccccc3o2)c1 | i | i | i | i | i
Cc1[nH]c2ccc(C(=O)OCCN(C)C)cc2c1C | i | i | i | i | i
O=c1c2cc(Cl)ccc2nc(-c2ccc(Cl)c(Cl)c2)n1O | 237* | i | i | i | i
O=C(Cc1ccccc1)NCCCN1CCN(CCCNC(=O)Cc2ccccc2)CC1 | i | i | i | i | 11*
Cc1cc(C)c(C#N)c(Nc2ccc3c(c2)OCCO3)n1 | i | i | i | i | i
SMILES | TRPC4 agonist | TRPC4 block | TRPC6 activator | TRPC6 inhibitor | TRPC4 PAM
Cc1cc(N2CCC(C)CC2)nc(-c2ccccc2O)n1 | i | i | i | i | i
O=C(CCCN=C1NS(=O)(=O)c2ccccc21)OCC(=O)c1ccc(F)cc1 | 48* | i | i | i | i
COCCNc1oc(/C=C/c2ccccc2)nc1C#N | i | i | i | i | i
COc1ccccc1Oc1coc2c(CN3CCOCC3)c(O)ccc2c1=O | i | i | i | i | i
O=c1[nH][nH]c(-c2ccccc2)c1C=Nc1ccc(F)cc1F | i | i | i | i | 79*
CC1CCCN(CCCN2C(=O)C3C(C(=O)Nc4ccc(Cl)cc4)C4C=CC3(O4)C2C(=O)NC2CCCCC2)C1 (stereo unspecified) | i | -6* | i | i | i
Cc1ccccc1-n1c(SCc2cccc(F)c2)nc2[nH]ncc2c1=O | i | i | i | i | 13*
CCCN1CCN(CCCNC(=O)C2CCN(c3nnc(-n4c(C)ccc4C)s3)CC2)CC1 | i | i | i | i | i
